Test results taken from ChEMBL document CHEMBL3877272, “Synthesis and anti-mitotic activity of 6,7-dihydro-4H-isothiazolo[4,5-b]pyridin-5-ones: In vivo and cell-based studies” (Eur J Med Chem, 2017).
Activity calls are given as the source filed them.

Tests used:
Paracentrotus lividus [1] = assay: Antimitotic activity in sea urchin embryo assessed as cleavage arrest exposed 8 to 15 mins after fertilization 45 to 55 mins before first mitotic cycle completion measured at 2.5 to 5.5 hrs post dose; type: functional
Procedure, shortened: (§1)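 Paracentrotus lividus eggs, fertilized in filtered seawater, cultured as monolayer (up to 2000 embryos/mL) at room temperature. Exposed 8–15 min post-fertilization to 2-fold decreasing concentrations (DMSO stock diluted in EtOH; final DMSO ≤0.05%, EtOH ≤1%). Cleavage alteration scored at 8-cell, arrest at early blastula stage (2.5–5.5 h). Effective threshold concentration reported; duplicate measurements.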

[2] = Solubility in DMSO; type: physicochemical
Paracentrotus lividus [3] = assay: Antimitotic activity in sea urchin free-swimming blastulae assessed as microtubule destabilization by measuring embryo spinning exposed 8 to 10 hrs after fertilization measured after 15 mins to 20 hrs; type: functional, Blastula
Procedure, shortened: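 Free-swimming P. lividus blastulae just after hatching (8–10 h post-fertilization) from same culture, exposed in seawater to 2-fold decreasing concentrations (DMSO stock diluted in EtOH). Settling to well bottom with rapid spinning around animal-vegetal axis scored by light microscopy over 15 min–20 h. Effective threshold concentration; duplicate measurements.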

Paracentrotus lividus [4] = assay: Antimitotic activity in sea urchin embryo assessed as cleavage alteration exposed 8 to 15 mins after fertilization 45 to 55 mins before first mitotic cycle completion measured at 2.5 to 5.5 hrs post dose; type: functional; procedure, shortened: as §1
[5] = Antiproliferative activity against human MDA-MB-468 cells measured after 96 hrs by Celltiter-Glo assay; type: functional, cell-based; conditions: MDA-MB-468, 96 h
Procedure, shortened: (§2)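 Cells plated 24 h, then treated 96 h with 0.1% DMSO or concentrations […]; growth by CellTiter-Glo luminescence, normalized to DMSO control; IC50 from dose–response curves by logistic nonlinear regression; mean of three independent experiments.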

[6] = Antiproliferative activity against human MDA-MB-435 cells measured after 96 hrs by Celltiter-Glo assay; type: functional, cell-based; conditions: MDA-MB-435, 96 h; procedure, shortened: as §2
[7] = Antiproliferative activity against human MDA-MB-231 cells measured after 96 hrs by Celltiter-Glo assay; type: functional, cell-based; conditions: MDA-MB-231, 96 h; procedure, shortened: as §2
[8] = Antiproliferative activity against human NCI60 cells measured after 48 hrs by SRB assay; type: functional; conditions: NCI60, 48 h
[9] = Antiproliferative activity against human TOV112D cells measured after 96 hrs by Celltiter-Glo assay; type: functional, cell-based; procedure, shortened: as §2
[10] = Antiproliferative activity against human MDA-MB-DYT2 cells measured after 96 hrs by Celltiter-Glo assay; type: functional, cell-based; procedure, shortened: as §2
[11] = Antiproliferative activity against human MDA-MB-468 cells measured after 48 hrs by SRB assay; type: functional, cell-based; conditions: MDA-MB-468, 48 h
[12] = Antiproliferative activity against human Caov3 cells measured after 96 hrs by Celltiter-Glo assay; type: functional, cell-based; conditions: Caov-3, 96 h; procedure, shortened: as §2
[13] = Solubility in seawater assessed as micro-crystal formation at 2 uM by light microscopy; type: physicochemical
Procedure, shortened: (§3)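 Compound from 10 mM DMSO stock diluted 10-fold in 96% EtOH, added to seawater with sea urchin embryos; microcrystal formation checked by light microscopy.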

[14] = Antiproliferative activity against human NCI-H1975 cells measured after 96 hrs by Celltiter-Glo assay; type: functional, cell-based; conditions: NCI-H1975, 96 h; procedure, shortened: as §2
[15] = Antiproliferative activity against human MDA-MB-435 cells measured after 48 hrs by SRB assay; type: functional, cell-based; conditions: MDA-MB-435, 48 h
[16] = Antiproliferative activity against human OVCAR8 cells measured after 3 to 4 days by Celltiter-Glo luminescent cell viability assay; type: functional; conditions: OVCAR-8
[17] = Antiproliferative activity against human NCI/ADR-RES cells measured after 3 to 4 days by Celltiter-Glo luminescent cell viability assay; type: functional
[18] = Cell cycle arrest in human MDA-MB-468 cells assessed as reduction in G1 phase at 1 uM measured after 24 hrs by DNA dye based flow cytometry; type: functional
Procedure, shortened: (§4)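 Cells exposed to 1 µM compound or 0.1% DMSO for 24 h; stained with bivariate cell cycle kit (DNA dye); Sub-G1, G1, S and G2/M fractions by flow cytometry as mean percentage with standard error; two independent experiments in duplicate.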

NCI-H1975 = assay: Induction of microtubule disintegration in human NCI-H1975 cells at 1 uM measured upto 24 hrs by Hoechst staining-based laser scanning microscopic method; type: cell-based
Procedure, shortened: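 NCI-H1975 cells, 0.1% DMSO or 1 µM compound for 6, 16 and 24 h; paraformaldehyde-fixed, Triton-permeabilized, BSA-blocked, anti-β-tubulin (1:1000, overnight 4 °C) with Alexa Fluor 647 secondary, Hoechst nuclear counterstain; laser scanning confocal imaging.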

[19] = Cell cycle arrest in human NCI-H1975 cells assessed as accumulation in sub-G1 phase at 1 uM measured after 24 hrs by DNA dye based flow cytometry; type: functional; procedure, shortened: as §4
[20] = Cell cycle arrest in human MDA-MB-468 cells assessed as accumulation in sub-G1 phase at 1 uM measured after 24 hrs by DNA dye based flow cytometry; type: functional; procedure, shortened: as §4
[21] = Antiproliferative activity against human A2780/ADR cells measured after 3 days by Celltiter-Glo assay; type: functional, cell-based; conditions: 72 h
Procedure, shortened: (§5)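 Cells in ATCC-recommended medium, STR-authenticated, mycoplasma-tested; 3-day exposure to varying concentrations; viability by CellTiter-Glo luminescence normalized to DMSO control; IC50 from logistic nonlinear regression; mean of three independent experiments.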

[22] = Cell cycle arrest in human MDA-MB-468 cells assessed mitotic index by measuring level of phospho-histone H3 positive cells at 1 uM measured after 24 hrs by DNA dye based flow cytometry (reference value: 2.18); type: functional
[23] = Antiproliferative activity against human A2780 cells measured after 3 days by Celltiter-Glo assay; type: functional, cell-based; conditions: A2780, 72 h; procedure, shortened: as §5
[24] = Cell cycle arrest in human MDA-MB-468 cells assessed as reduction in S phase at 1 uM measured after 24 hrs by DNA dye based flow cytometry; type: functional; procedure, shortened: as §4
[25] = Antiproliferative activity against human MOR cells measured after 3 days by Celltiter-Glo assay; type: functional, cell-based; conditions: 72 h; procedure, shortened: as §5
[26] = Cell cycle arrest in human NCI-H1975 cells assessed mitotic index by measuring level of phospho-histone H3 positive cells at 1 uM measured after 24 hrs by DNA dye based flow cytometry (reference value: 1.9); type: functional
[27] = Antiproliferative activity against human adriamycin-resistant MOR cells measured after 3 days by Celltiter-Glo assay; type: functional, cell-based; conditions: 72 h; procedure, shortened: as §5
[28] = Cell cycle arrest in human NCI-H1975 cells assessed as reduction in S phase at 1 uM measured after 24 hrs by DNA dye based flow cytometry; type: functional; procedure, shortened: as §4
[29] = Cell cycle arrest in human NCI-H1975 cells assessed as accumulation in G2/M phase at 1 uM measured after 24 hrs by DNA dye based flow cytometry (reference value: 20%); type: functional; procedure, shortened: as §4
[30] = Antiproliferative activity against human A2780cis cells measured after 3 days by Celltiter-Glo assay; type: functional, cell-based; conditions: A2780cisR, 72 h; procedure, shortened: as §5
[31] = Cell cycle arrest in human NCI-H1975 cells assessed as reduction in G1 phase at 1 uM measured after 24 hrs by DNA dye based flow cytometry; type: functional; procedure, shortened: as §4
[32] = Antiproliferative activity against human MOR/CPR cells measured after 3 days by Celltiter-Glo assay; type: functional, cell-based; conditions: 72 h; procedure, shortened: as §5
[33] = Solubility in seawater assessed as micro-crystal formation at 1 uM by light microscopy; type: physicochemical; procedure, shortened: as §3
Paracentrotus lividus [34] = assay: Antimitotic activity in early pluteus stage of sea urchin embryo assessed as growth inhibition of skeletal spicules at 1 uM; type: functional, tissue-based; conditions: Spicule
Procedure, shortened: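 P. lividus embryos (gametes by intracoelomic 0.5 M KCl, fertilized in filtered seawater, room temperature, paddle agitation 60 rpm); compound from 10 mM DMSO stock diluted 10-fold in 96% EtOH; growth of skeletal spicules scored by light microscopy at early pluteus stage.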

[35] = Antiproliferative activity against human NCI60 cells at 10 uM after 48 hrs by SRB assay relative to control; type: functional; conditions: NCI60, 48 h, read-out: GI

SMILES	EC (Paracentrotus lividus [1])	EC (Paracentrotus lividus [3])	EC (Paracentrotus lividus [4])	IC50 [5]	IC50 [6]	IC50 [7]	GI50 [8]	IC50 [9]	IC50 [10]	IC50 [11]	IC50 [12]	IC50 [14]	IC50 [15]	GI50 [16]	GI50 [17]	further results
COc1ccc(-c2nsc3c2NC(=O)CC3c2cc(OC)c3c(c2)OCO3)cc1 (stereo unspecified)	>4 µM	>4 µM	>4 µM	–	–	–	–	–	–	–	–	–	–	–	–	solubility [2]: Soluble
COc1ccc(-c2nsc3c2NC(=O)CC3c2cccc(OC)c2)cc1 (stereo unspecified)	0.05 µM	0.1 µM	0.01 µM	662 nM	591 nM	1390 nM	1550 nM	808 nM	1910 nM	395 nM	1480 nM	1980 nM	282 nM	3220 nM	420 nM	solubility [13]: Insoluble
COc1ccc(-c2nsc3c2NC(=O)CC3c2ccsc2)cc1 (stereo unspecified)	0.005 µM	0.1 µM	0.002 µM	163 nM	80.7 nM	192 nM	302 nM	136 nM	309 nM	117 nM	152 nM	254 nM	23.5 nM	–	–	Activity [18]: Active; Activity (NCI-H1975): Active; Activity [19]: Active; Activity [20]: Active; IC50 [21]: 355 nM; Activity index [22]: 11.3; IC50 [23]: 229 nM; Activity [24]: Active; IC50 [25]: 702 nM; Activity index [26]: 6.95; IC50 [27]: 63 nM; Activity [28]: Active; Activity [29]: 30%; IC50 [30]: 187 nM; Activity [31]: Active; IC50 [32]: 321 nM
COc1ccc(-c2nsc3c2NC(=O)CC3c2ccc3c(c2)OCO3)cc1 (stereo unspecified)	0.1 µM	0.2 µM	0.01 µM	–	–	–	1550 nM	–	–	–	–	–	–	3040 nM	524 nM	solubility [33]: Insoluble
COc1cc(C2CC(=O)Nc3c(-c4ccc(F)cc4)nsc32)cc2c1OCO2 (stereo unspecified)	>4 µM	>4 µM	>4 µM	–	–	–	–	–	–	–	–	–	–	–	–	Activity (Paracentrotus lividus [34]): Active; inhibition of growth at 10 µM [35]: 10.1%
